pIC50, pKd: −log10 of the molar value.
Assays:
[1] = molecular target: T1, α-Mannosidase (α-Man) (Canavalia ensiformis, UniProt C0HJB3); assay: SPR bioactivity assessment: binding ability; set-up: species or system Canavalia ensiformis (Jack bean); conditions: swainsonine standard solution, PBST running buffer
T1 sequence (C0HJB3 1-562 limits assumed): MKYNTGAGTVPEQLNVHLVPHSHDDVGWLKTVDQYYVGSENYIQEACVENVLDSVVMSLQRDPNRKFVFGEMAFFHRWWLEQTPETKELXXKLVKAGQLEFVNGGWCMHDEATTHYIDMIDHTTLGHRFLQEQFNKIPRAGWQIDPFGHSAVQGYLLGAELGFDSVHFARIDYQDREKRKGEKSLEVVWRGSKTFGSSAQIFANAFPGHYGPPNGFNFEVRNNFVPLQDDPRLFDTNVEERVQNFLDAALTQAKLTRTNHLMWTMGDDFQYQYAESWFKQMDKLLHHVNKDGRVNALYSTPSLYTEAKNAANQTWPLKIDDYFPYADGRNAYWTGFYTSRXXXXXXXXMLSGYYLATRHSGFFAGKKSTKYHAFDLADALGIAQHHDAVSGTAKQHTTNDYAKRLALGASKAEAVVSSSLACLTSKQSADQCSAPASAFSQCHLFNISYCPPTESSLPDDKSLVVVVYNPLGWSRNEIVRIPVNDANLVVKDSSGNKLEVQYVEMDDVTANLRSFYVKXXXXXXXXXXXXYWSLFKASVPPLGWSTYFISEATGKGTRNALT
T1 sequence (C0HJB3 563-981 partner limits assumed): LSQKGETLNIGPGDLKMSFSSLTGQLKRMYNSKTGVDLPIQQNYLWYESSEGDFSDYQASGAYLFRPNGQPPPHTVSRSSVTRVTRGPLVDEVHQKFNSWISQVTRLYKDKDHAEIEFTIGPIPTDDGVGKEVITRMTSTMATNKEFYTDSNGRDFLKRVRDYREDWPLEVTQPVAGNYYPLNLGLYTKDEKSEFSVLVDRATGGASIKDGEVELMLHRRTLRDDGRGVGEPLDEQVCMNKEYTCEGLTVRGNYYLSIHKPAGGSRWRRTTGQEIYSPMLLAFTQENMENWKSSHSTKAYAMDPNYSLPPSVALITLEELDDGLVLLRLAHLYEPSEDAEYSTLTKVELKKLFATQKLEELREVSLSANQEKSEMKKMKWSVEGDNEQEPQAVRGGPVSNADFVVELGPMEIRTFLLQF
In short: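 Jack bean α-Man was amine-coupled onto the GLH chip binding channel after sulfo-NHS/EDC activation. Coupling was at 20 μg/mL in 10 mmol/L sodium acetate, pH 4, at 25 μL/min for 360 s, followed by ethanolamine blocking. A reference channel was activated and blocked without enzyme. A positive-control inhibitor standard was injected, with PBST (10 mmol/L Na3PO4, 150 mmol/L NaCl, 0.005% Tween 20, pH 7.4) as the blank. The response was followed during association.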

[2] = molecular target: T1, α-Mannosidase (α-Man); assay: SPR interaction analysis between compounds and immobilised α-Man; format: binding, Canavalia ensiformis (Jack bean); conditions: for pKd: KD (equilibrium dissociation constant), kinetic analysis, SPR, 25 °C, 1:1 Langmuir binding model; for kon: read-out: ka (association rate constant); for koff: read-out: kd (dissociation rate constant)
In short: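 The α-Man chip was referenced against an enzyme-free channel. Each test compound was run at six concentrations in a twofold series, injected in parallel at 25 μL/min and 25 °C, with 12 min association and 20 min dissociation. A 4.0–6.0% DMSO calibration curve was applied. Runs were done in triplicate. ka, kd and KD came from a global 1:1 Langmuir fit; equilibrium constants came from steady-state analysis.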

[3] = tested on: human hepatoma cancer cell line (HepG2); assay: cells; format: cell-based; conditions: HepG2, 72 h, read-out: IC50, anti-proliferative activity
[4] = tested on: human breast cancer cell line (MCF7); assay: cells; format: cell-based; conditions: MCF7, 72 h, read-out: IC50, anti-proliferative activity
[5] = tested on: human lung cancer cell line (HCC827); assay: cells; format: cell-based; conditions: HCC827, 72 h, read-out: IC50, anti-proliferative activity
[6] = tested on: mouse fibroblast cells (L929); assay: CCK-8 toxicity on normal cells, L929; format: cell-based; conditions: L929, under the condition of keeping 90% cell viability

| pKd [2] | kon [2] [M⁻¹ s⁻¹] | koff [2] [s⁻¹] | SMILES | response signal during association [1] [RU] | pIC50 [3] | pIC50 [4] | pIC50 [5] | safe dose [6] [µmol/L] |
| --- | --- | --- | --- | --- | --- | --- | --- | --- |
|  |  |  | O[C@H]1[C@H]2[C@H](O)CCCN2C[C@H]1O [swainsonine, Swainsonine] | 20 |  |  |  |  |
| 3.46 | 12 | 0.00418 | COc1cc(C=O)cc(OC)c1O [Compound 2, 3,5-Dimethoxy-4-hydroxy-benzaldehyde] |  |  |  |  |  |
| 2.86 | 1.54 | 0.00211 | O=Cc1ccc(O)cc1 [Compound 1, p-Hydroxybenzaldehyde] |  |  |  |  |  |
|  |  |  | COc1cc2ncnc(Nc3ccc(F)c(Cl)c3)c2cc1OCCCN1CCOCC1 [Gefitinib, reference compound] |  |  |  |  | 40 |

| SMILES | pKd [2] | kon [2] [M⁻¹ s⁻¹] | koff [2] [s⁻¹] | response signal during association [1] [RU] | pIC50 [3] | pIC50 [4] | pIC50 [5] | safe dose [6] [µmol/L] |
| --- | --- | --- | --- | --- | --- | --- | --- | --- |
| O=c1c2ccccc2nc2n1CCC2 [Compound 3, Deoxyvasicinone] | 4.33 | 73.3 | 0.00347 |  | 5.24 | 5.14 | 6.12 | 20 |
